Hep lipid drop – modulators of hepatic lipid droplet formation. AML12 mouse hepatocytes, oleate lipid droplets, BODIPY imaging. inhibition, % at 6.5 µM. hit rate 0.4% among 240,000;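 active means lipid droplet intensity inhibited by at least 50%, with more than 500 cells counted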
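Assay system: AML12 mouse liver cells | Compound: 6.5 µM single-point dosing | Schedule: Overnight exposure | Technique: Fluorescence imaging, 20x objective, two fields per well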
aDG glyco act – increases alpha dystroglycan glycosylation | hit rate 0.22% among 360,000 | activation, % at 10 µM | Pro5-aDG cells, alpha-DG glycosylation AlphaScreen (IIH6); 0% Pro5, 100% B10-LARGE cell signal;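 active means activation of at least 8% versus controls, or a plate z-score of at least 8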;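 further: Pro5 are CHO cells carrying HIG-tagged alpha-DG that lacks glycosylation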
GC-A act – GC-A (human) enzyme activation. HEK293 GC-A cells, cGMP TR-FRET, EC30 ANP; 0% at EC30 ANP, 100% saturating ANP. activation, % at 10 µM. AID 1671463. hit rate 0.14% among 370,000; in the data active means activation above about 40%
GASC-1 inh – human JMJD2C demethylase inhibition; Q9H3R0; GST-JMJD2C(1-420) H3K9me3 demethylation, DELFIA europium; inhibition, % at 2.35 µM; hit rate 0.069% among 330,000; AID 2099;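 active means more than half of a compound's replicate wells show inhibition beyond 50%, single wells judged on their own value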;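 further: signal counts dimethyl H3K9 product captured on neutravidin plate; 0% = median of DMSO wells and 100% = 0.3 times that DMSO median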
NR3A LBD binder – modulators (binders) of human NR3A ligand-binding domain; NR3A LBD differential scanning fluorimetry, Tm shift; 0% = protein alone, 100% = glycine-bound protein; Tm shift relative to glycine control, % at 25 µM; hit rate 2.5% among 340,000;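 active means melting temperature shift of at least 10% of the positive control shift, at one fixed dose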
GC-B act – GC-B (human) receptor activation. HEK293-GC-B cells, CNP EC30, cGMP TR-FRET; 0% at EC30 CNP, 100% saturating CNP. activation, % at 10 µM. AID 1920062. hit rate 0.11% among 370,000. P20594;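 active means activation at 10 µM reaching about 35% in either raw or pattern-adjusted values, limit read from the data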
* hit, by the source's call; ? = inconclusive; nt = no result given. Shown are actives, neighbours in structure and some others; about 3% of the full set was active somewhere.

SMILES	Hep lipid drop	aDG glyco act	GC-A act	GASC-1 inh	NR3A LBD binder	GC-B act
CCN(C(=O)C1CC1)C1CCS(=O)(=O)C1 (stereo not drawn)	nt	0	5	?	0	0
CCN(CC)c1ccc(/C=N/NC(=O)c2ccc3c(c2)OCCO3)cc1	3	0	5	1	-2	1
O=[N+]([O-])c1ccc2nc(-c3ccncc3)[nH]c2c1	1	0	6	1	1	11
O=C(N1CCCC1)N1CCN(S(=O)(=O)c2ccccc2)CC1	-10	0	0	82	1	1
Fc1ccc(Cn2ccc3ccc(-c4ccc5ccn(Cc6ccc(F)cc6)c5c4)cc32)cc1	nt	nt	2	nt	nt	3
CCN(C(=O)CSc1nc(C)c(C)c(C)n1)C1CCS(=O)(=O)C1 (stereo not drawn)	nt	0	-3	8	2	2
COc1ccc(Br)cc1/C=C/C(=O)Nc1ccc2ccccc2c1	52*	0	1	3	15*	-3
O=C(Nc1ccc(Cl)c(Cl)c1)OCCNC(=O)c1cccc(Cl)c1	9	2	-10	-19	13*	-8
Cc1ccc(-c2nc3ccc([N+](=O)[O-])cc3[nH]2)cc1	-4	0	14	-3	25*	16
Cc1cc(N2CCN(CC(C)(C)O)C[C@@H]2C)ccc1N1CCN(CC(C)(C)O)[C@H](C)C1	nt	nt	2	nt	nt	-4
Cc1cccc(N=Nc2c(N)n[nH]c2-c2ccc(Cl)cc2)c1	nt	0	0	-1	34*	-6
OCCCCc1nccc2c1[nH]c1ccccc12	1	0	8	-8	12*	2
C=CCn1c(C)cc(C(=O)COC(=O)c2n[nH]c(=O)c3ccccc23)c1C	nt	0	1	3	-1	-4
O=C(Nc1nnc(-c2cccnc2)s1)c1cnc2ccccc2c1	nt	nt	-1	nt	nt	-5
CC1CC(CCC(=O)NC(=S)Nc2ccc(Cl)cn2)C(=O)O1 (stereo not drawn)	19	0	6	1	16*	-7
Cc1ccc(C)c(-c2cc(C(=O)Nc3cccc(C(=O)O)c3)c3ccccc3n2)c1	-1	0	0	2	-6	-3
COc1ccc(OC)c(/C=N/NC(=O)c2[nH]ncc2Br)c1	nt	0	7	45	21*	-3
O=C(Nc1ccc(NC(=O)c2ccc([N+](=O)[O-])o2)cc1Cl)c1ccco1	-22	0	-2	0	22*	1
COC(=O)c1ccc(COc2ccccc2/C=C(\C#N)C(=O)Nc2ccc(C)cc2C)cc1	23	0	-9	-4	4	-9
O=C(Nc1ccc2nc(-c3cccs3)[nH]c2c1)c1cccs1	37	0	9	-8	26*	4
CC(C)=CCC/C(C)=C/Cc1c(O)ccc(C(=O)/C=C/c2ccc(O)cc2)c1O	10	1	-8	7	29*	-7
Cc1nc(SCC(=O)Nc2ccc3c(c2)OCCO3)nc(C)c1C	-5	2	0	3	-3	0
CCOc1cc(S(=O)(=O)Nc2ccc(Cl)cn2)ccc1F	6	0	1	2	11*	-5
CC1(C)CC(NC(=O)Cc2ccccc2)CC(C)(C)N1	0	0	2	-1	-3	1
S=C(NCc1ccccc1)NCc1cccc(Cl)c1	-10	0	1	7	-5	5
SMILES	Hep lipid drop	aDG glyco act	GC-A act	GASC-1 inh	NR3A LBD binder	GC-B act
CCN(CC)CCCNc1nnc(C)c(=O)[nH]1	nt	0	1	-5	11*	4
CC(=O)Nc1ccc(Nc2nc3ccccc3nc2NS(=O)(=O)c2ccc(Cl)c([N+](=O)[O-])c2)cc1	nt	0	-3	nt	24*	1
CCc1cccc(CC)c1NC(=O)C1SC(=Nc2ccccc2C)C(c2nc3ccccc3s2)=C1N (stereo not drawn)	-1	3	-3	-1	19*	-2
CC(=O)Nc1ccc(-c2csc(NC(=O)CN3C(=O)NC4(CCCC4)C3=O)n2)cc1	nt	0	2	22	-19	-5
Cc1ccc(C(=O)N2CCN(c3ccc(NC(=O)c4cc(C)cc(C)c4)cc3)CC2)cc1	-8	0	5	127	13*	3
O=C1CC(SC(=Nc2ccccc2)Nc2ccccc2)C(=O)N1c1ccc(Cl)cc1 (stereo not drawn)	nt	0	-8	-11	9	-4
CC(=O)Nc1ccc(CN2CCC(n3nccc3NC(=O)CCc3ccccc3)CC2)cc1	1	0	1	-15	2	3
c1ccc(COc2ncnc3c2ncn3CCCNC2CCN(Cc3ccccc3)CC2)cc1	nt	1	-6	nt	nt	-5
CCCCOC(=O)CSc1nnc(-c2ccc(Cl)cc2Cl)o1	nt	0	67*	9	2	5
Cc1ccc(NC(=O)C(C)c2ccc([N+](=O)[O-])cc2)cc1Cl (stereo not drawn)	-2	2	-1	2	12*	1
Cc1ccccc1CN1CCNC(=O)C1CC(=O)NCCN1CCCCC1=O (stereo not drawn)	-15	0	-1	1	11*	6
O=C(NNC(=O)c1cccnc1Cl)c1ccc(F)cc1	0	0	-1	31	0	6
COc1cccc(C(=O)Nc2cccc(C(=O)NCC(C)C)c2)c1	23	0	1	11	13*	1
C#CCOCCOCCOCCNc1nc(N2CCN(C(=O)[C@H]([C@@H](C)CC)n3cc([C@@H](N)CC(C)C)nn3)CC2)nc(N2CCN(C(=O)[C@H](CCCCN)n3cc([C@@H](N)CC(C)C)nn3)CC2)n1	-1	nt	nt	-24	10*	nt
CCOc1ccc(NC(=O)c2ccc3nccnc3c2)cc1	2	0	-4	2	-8	-4
Oc1ccccc1/C=N/n1c2ccccc2c2ccccc21	nt	0	-1	-7	19*	-2
Cc1cc(S(=O)(=O)N2CCOCC2)ccc1OCC(=O)Nc1cccc(F)c1	-6	0	-1	24	37*	-3
C#CCNC(=O)C[C@H]1C[C@@]2(C(=O)OCC)CCCC3=C2N(CCC3)C1=O	nt	nt	-1	nt	nt	1
Cc1sc(NC(=O)c2sc3nc4c(C)cccc4cc3c2N)c(C#N)c1C	nt	0	1	0	19*	-11
Cc1ccc(S(=O)(=O)Nc2ccc(C(=O)NCc3ccccn3)cc2)cc1	1	0	-2	-16	13*	-4
O=C(Nc1ccc(-c2nc3ccccc3o2)cc1)c1ccc(N2C(=O)C3C4C=CC(C4)C3C2=O)cc1 (stereo not drawn)	11	0	-5	0	18*	1
